One block for each compound: values may come before it.
Legend:
[1] = Chemical stability in simulated gastric fluid; format: physicochemical; details: simulated gastric fluid pH 1.2, 37 °C, up to 48 h
Outline: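 Test compound added to simulated gastric fluid (pH 1.2) and incubated at 37 °C. Samples taken at 30 min, 1, 4 and 48 h. Remaining thiolactone and hydrolysed parent quantified by HPLC: C18 column, water/acetonitrile gradient with 0.1% formic acid, UV detection at 220 nm.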

[2] = Preliminary in vivo pharmacokinetics in rats; details: rat, oral 10 mg/kg, time points 0.25, 0.5, 1, 3 h
[3] = system: rat chronic constriction injury model of neuropathic pain; details: cited from earlier work
GCPII = details: read-out: IC50 (GCPII); cited from earlier work
[4] = Metabolic stability in rat liver microsomes; format: in vitro ADME; details: over 1.5 h (data not shown)
Outline: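 Test compound at 10 μM incubated with rat liver microsomes (0.5 mg/mL) in 100 mM potassium phosphate, pH 7.4, in triplicate. Aliquots at 0, 30, 60 and 90 min were quenched with 2 volumes of ice-cold acetonitrile containing losartan as internal standard. Appearance of the parent thiol and loss of compound were followed by LC/MS/MS (C18, negative-ion ESI, MRM of [M − H]−).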

[5] = healthy subjects; cited from earlier work

- Release of parent compound / stability in simulated gastric fluid [1]: completely stable
- Time of highest plasma level of compound 1 [2]: highest at the earliest time point
SMILES: O=C(O)CCC1CCCSC1=O (stereo not drawn) [Compound 5, 3-(2-Oxotetrahydro-2H-thiopyran-3-yl)propanoic acid]

SMILES: O=C(O)CCC(CCCS)C(=O)O (stereo not drawn) [Compound 1, 2-(3-mercaptopropyl)pentanedioic acid]
- Efficacy in preclinical animal models by oral administration ([3]; variety of preclinical animal models, oral): showed efficacy
- IC50 (GCPII): 90 nM

SMILES: O=C(O)c1cccc(-c2cccc(CCS)c2C(=O)O)c1 [Compound 2, 3-(2-mercaptoethyl)-biphenyl-2,3’-dicarboxylic acid]
- Potency in a preclinical model of neuropathic pain following oral administration ([3]; oral administration): significantly improved potency over 1
- IC50 (GCPII): 2 nM

- Release of parent compound / stability in simulated gastric fluid [1]: completely stable
- Stability in rat liver microsomes [4]: completely stable
SMILES: O=C(O)c1cccc(-c2cccc3c2C(=O)SCC3)c1 [Compound 6, 3-(1-Oxoisothiochroman-8-yl)benzoic acid]

SMILES: CC(=O)S[C@@H](Cc1ccccc1)C(=O)N[C@H]1Cc2ccccc2[C@H]2CCC[C@@H](C(=O)O)N2C1=O [Compound 3]
- Plasma exposure to parent 4 after oral administration of prodrug [5]: substantial plasma exposure to 4
